Compound activity (PubChem BioAssay)
Compounds with a hit are over-represented: about 1.7% of the library has one in this group of screens.
Beta2AR agonist = activates human beta-2 adrenergic receptor causing internalization. P07550. Am2.2-beta2AR cells, FAP receptor internalization, flow cytometry. response, % (concentration not given with the values). actives 0.43% (n = 340,000);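 active means response above a set limit, near 3 SD of response in nonfluorescent compounds, cut at about 42% in these data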
CXCR6 block = blocks human CXCR6 beta-arrestin recruitment; O00574; CHO-K1 PathHunter CXCR6 beta-arrestin, luminescence; inhibition, % at 20 µM; actives 0.36% (n = 360,000); in the data active means inhibition above about 34%, passing the limit was not always enough;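 further: antagonist mode with CXCL16 agonist at 10 nM final; 0% = 10 nM CXCL16 with DMSO and 100% = unstimulated wells without agonist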
CCR6 antagonist = CCR6 (human) receptor antagonism. CHO-K1 CCR6 PathHunter beta-arrestin, luminescence, CCL20-stimulated. actives 0.49% (n = 340,000). AID 493098. inhibition, % at 20 µM;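 active means compounds whose inhibition of the agonist-driven luminescence signal at 20 µM reaches about 50%, limit read from the data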;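 further: cells stimulated with CCL20 at 14 nM final; plate controls were DMSO with CCL20 for no effect and DMSO without agonist for full effect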
Target sequence (P51684 whole entry, looked up): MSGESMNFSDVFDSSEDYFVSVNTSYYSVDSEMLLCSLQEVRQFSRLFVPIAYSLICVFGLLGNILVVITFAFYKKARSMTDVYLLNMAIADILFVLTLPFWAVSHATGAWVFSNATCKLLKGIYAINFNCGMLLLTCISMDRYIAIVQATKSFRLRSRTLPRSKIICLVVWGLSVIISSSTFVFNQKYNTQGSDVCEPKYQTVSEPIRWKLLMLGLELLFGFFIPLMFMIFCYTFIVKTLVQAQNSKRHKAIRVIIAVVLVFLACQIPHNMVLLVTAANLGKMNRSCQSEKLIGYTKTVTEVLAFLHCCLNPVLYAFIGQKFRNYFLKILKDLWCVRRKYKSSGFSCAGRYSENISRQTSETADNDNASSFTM
PfGluPho inh = PfG6PD (Plasmodium falciparum) enzyme inhibition; AID 504690; PfGluPho enzyme, NADPH resazurin-diaphorase fluorescence; inhibition, % at 20 µM; actives 0.78% (n = 350,000);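 active means inhibition reaching at least a set limit at 20 µM in the primary screen, cut at about 59% in these data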;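 further: 0% = DMSO wells with substrate and 100% = DMSO wells lacking glucose-6-phosphate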
APJ antag = blocks the human apelin receptor APJ; CHO-K1 APJ beta-arrestin complementation, luminescence; inhibition, % at 20 µM; actives 0.32% (n = 330,000);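 active means inhibition above about 40% at 20 µM, limit read from the data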;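 further: cells challenged with 10 nM apelin-13 agonist together with compound; plate controls were apelin-13 plus DMSO wells for no effect and DMSO wells lacking apelin-13 for full effect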
APJ ag = APJ receptor agonism; P35414; CHO-K1 APJ PathHunter beta-arrestin, luminescence; 0% DMSO wells, 100% apelin; activation, % at 20 µM; actives 0.11% (n = 330,000);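 active means activation more than six SD over the plate average, tested at 20 µM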;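 further: 0% = DMSO alone and 100% = apelin-13 at 10 nM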
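Assay system – PathHunter CHO-K1 APJ (AGTRL-1) beta-arrestin reporter cells · Compound – one dose, 20 µM compound, 1% DMSO · Timing – compound 90 min 25 °C, reagent 1 h · Measured by – luminescence from split beta-galactosidase complementation, Galacton Star/Emerald II substrate · Measure – beta-arrestin recruitment to APJ as agonist activity, luminescent signal · Benchmarks – DMSO vs Apelin-13 10 nM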
Numbers without * were called inactive; nt = no result shown.

SMILES	Beta2AR agonist	CXCR6 block	CCR6 antagonist	PfGluPho inh	APJ antag	APJ ag
O=C(NCc1ccc2c(c1)OCO2)c1[nH]c(C(F)(F)F)nc1-c1ccccc1	nt	2	nt	nt	nt	nt
CCOc1ccccc1/C=C/C(=O)N1CCN(C(=O)c2ccco2)CC1	84*	-13	1	-7	9	-5
C/C(=N\NC(=S)NCCc1ccccc1)c1ccc(O)cc1O	-6	0	9	-37	-5	7
CN(C)c1ccc(C=c2c3ccccc3n3c2c2c([n+]3C)CCCC2)cc1	0	45*	47	13	nt	nt
COc1cc(N=Nc2ccc3ccccc3c2)ccc1O	13	33	51*	13	22	-6
O=C(NC1CCCCCCC1)c1ccc(Br)o1	-8	-7	-4	5	11	-2
Cc1cc(C(O)c2ncc(-c3ccccc3)[nH]2)ccc1F (stereo unspecified)	nt	5	nt	nt	nt	nt
O=C(C(=Cc1ccc(F)cc1)c1ccccc1)c1ccc(O)cc1	0	0	13	-17	nt	nt
COc1ccc(S(=O)(=O)Nc2ccc3cn[nH]c3c2)cc1C	-4	-14	-6	4	-4	0
N/C(Cc1ccc([N+](=O)[O-])cc1)=N\OC(=O)c1cccc(Br)c1	-4	-24	2	8	-40	4
Cc1ccc2c(c1)-n1c(nc3cc(Cl)ccc3c1=O)C(Cc1ccccc1)NC2=O (stereo unspecified)	nt	nt	nt	nt	1	-1
C#CCOCCOCCOCCNc1nc(N2CCN(C(=O)CCCCCCCCCCNC(=O)[C@H](CCCCN)n3cc(C)nn3)CC2)nc(N2CCN(C(=O)CCCCCCCCCCNC(=O)[C@H](CCCCN)n3cc(CCCC(=O)O)nn3)CC2)n1	16	3	6	59*	14	-4
O=C(CSc1n[nH]c(-c2cccnc2)n1)OC1CCCCC1	-3	-1	8	-10	12	-2
CC(=O)Nc1ccc(NCC(=O)c2ccccc2)cc1	-9	51*	28	10	11	0
Cc1ccc(C(=O)NCCS(=O)(=O)N2CCN(c3ccccc3F)CC2)cc1[N+](=O)[O-]	2	-4	21	-5	14	-3
C=CCS/C(N)=N\N=C\c1cc(Br)cc([N+](=O)[O-])c1O	-1	34*	62*	-21	23	-3
CO/N=C/c1ccc(Sc2ccc(C)cc2)c([N+](=O)[O-])c1	7	2	14	-17	-10	-4
O=[N+]([O-])c1ccc(Nc2nc(N/N=C/c3cccc(F)c3)nc(N3CCCC3)n2)cc1	8	8	9	5	4	-2
COc1ccc(CN2CCN(CCCc3ccccc3)C(CCO)C2)c(OC)c1 (stereo unspecified)	4	-9	0	-16	12	-3
O=C(Cc1ccc(Cl)cc1Cl)Nc1cccc(S(=O)(=O)Nc2ccccc2F)c1	14	-4	16	70*	12	-2
COc1ccc(-c2noc(N3CCC(C(=O)NCCCN4CCCC(C)C4)CC3)n2)cc1 (stereo unspecified)	-3	3	-2	13	23	0
CN(C)CCNc1ncnc2c1ncn2[C@H]1CN(Cc2cccnc2)C[C@@H](CO)O1	nt	-7	nt	nt	nt	nt
Oc1c(Br)cc(Br)cc1C=Nc1ccc2[nH]ncc2c1	5	10	9	17	-103	14*
Cc1ccc(C(=O)Oc2csc(=S)n2C(=O)c2ccc(C)cc2)cc1	2	35	2	60*	4	-2
CC(=O)Nc1ccc(NC(=O)CS(=O)(=O)c2cn(CC(=O)N3CCC(C)CC3)c3ccccc23)cc1	-5	-5	-18	-2	-5	-2
SMILES	Beta2AR agonist	CXCR6 block	CCR6 antagonist	PfGluPho inh	APJ antag	APJ ag
CCOC(=O)CCCCCC(=O)Nc1ccc2c(c1)C(=O)N([C@H](C)CO)C[C@@H](C)[C@H](CN(C)S(=O)(=O)c1cn(C)cn1)O2	-6	1	7	-7	0	0
CC1(C)CC(=O)C(C=Nc2ccc(Cl)cn2)=C(O)C1	0	1	1	10	-11	-3
CCN1CCN(CCNC(=O)c2ccc(/C=C3\Sc4ccccc4N(Cc4ccccc4F)C3=O)cc2)CC1	55*	-14	9	-15	13	2
O=C(NCc1ccc2c(c1)OCO2)c1nc(S(=O)(=O)Cc2ccccc2)ncc1Cl	10	40	63*	15	26	-3
CCCCCc1cc(=O)oc2c(C(CCN(CC)CC)c3cc(OC)c(OC)c(OC)c3)c(OC)cc(OC)c12 (stereo unspecified)	44*	-4	10	12	9	-2
O=C(NC(=S)N1CCN(c2ccc(Cl)cc2[N+](=O)[O-])CC1)c1cccs1	10	43*	nt	-27	nt	nt
Cc1ccc(OCC(=O)NNC(=O)C2CCN(c3nccc(C)n3)CC2)cc1	105*	-6	-3	-2	-2	-1
O=C(NCCc1ccc(Cl)cc1)c1cc(S(=O)(=O)N2CCCC2)ccc1F	nt	-3	nt	12	nt	nt
C=CC(=O)Nc1cccc(N(C)c2ccnc(Nc3ccc(N4CCN(C)CC4)cc3)n2)c1	18	-2	13	66*	nt	nt
O=C(Nc1ccc(N2CCN(C(=O)c3cccs3)CC2)cc1)c1ccco1	-7	-6	7	12	15	1
Cc1nn(-c2ccccc2)c2sc(C(=O)N(CC(=O)NC(C)(C)C)Cc3ccco3)cc12	21	5	57*	0	11	-2
Cc1ccc(NC(=O)COc2cccc(-n3cnnn3)c2)cc1S(=O)(=O)N1CCOCC1	16	-12	0	-8	-19	0
Oc1c(C(c2cccs2)N2CCN(c3ccccc3)CC2)ccc2cccnc12 (stereo unspecified)	nt	nt	nt	nt	2	0
Cc1ccc(C)c(S(=O)(=O)Nc2cc(SCC(=O)O)c(O)c3ccccc23)c1	18	6	7	104*	nt	nt
CC1(C)CC(=O)C2=C(C1)Nc1ccccc1N=C2	nt	nt	nt	nt	58*	-31
NS(=O)(=O)c1ccc(NC2=CC(c3ccc([N+](=O)[O-])cc3)N(c3ccc(S(N)(=O)=O)cc3)C2=O)cc1 (stereo unspecified)	-11	60*	50*	16	32	-1
c1ccc(-[n+]2nc(Nc3cccc4ccccc34)sc2-c2c3ccccc3cc3ccccc23)cc1	1	16	14	83*	14	0
O=C(NCc1cccnc1)/C(=C\c1ccc(-c2ccc(Cl)c(Cl)c2)o1)S(=O)(=O)c1ccccc1	95*	24	45	18	nt	nt
O=C(/C=C/c1ccccc1)CCN1CCCCC1	44*	34	25	7	nt	nt
Cc1ccc(C(=O)CNc2ccc(Cl)cc2)cc1	3	53*	71*	-25	102*	-6
CC(OC(=O)c1ccco1)C(=O)Nc1ccc(C(F)(F)F)cc1 (stereo unspecified)	2	-8	1	3	-7	-3
Cc1cc(C)c2c(=O)n(CC(=O)NCCCN3CCN(c4ccccc4F)CC3)sc2n1	nt	nt	100*	99*	-12	4
